The source of these data is the RNAGym collection of RNA variant scans (doi:10.1038/s41586-018-0170-7).

First the molecules themselves.
B1: tRNA (parent)
chain: GUUCCGUUGGCGUAAUGGUAACGCGUCUCCCUCCUAAGGAGAAGACUGCGGGUUCGAGUCCCGUACGGAACG

The variants in the series derive from B1. Put plainly: yeast fitness, log relative to wild type (ln ratio); higher = fitter; tRNA-Arg(CCU), competitive growth, 37 C, 1 M NaCl. In outline:
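Variants were counted by 125 bp paired-end Illumina sequencing after pools of a combinatorial tRNA-Arg(CCU) library, held on a HIS3 centromeric plasmid in BY4742 lacking the chromosomal gene, grew ~6.5 generations (~26.5 h) in SC-HIS 1M NaCl at 37 °C. Each genotype's fitness is the natural log of its generations relative to the wild type's. Generations were OD-scaled log2 output/input frequencies, inverse-variance weighted over replicates.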
As to GUUCCAUUGGCGUAAUGGUAACGCGUCUCCCUCCUAAGGAGAAGACUGCGGGUUCGAGUCCCGUAUGGGUCG, the “yeast fitness (ln)” value is -0.335. The figure for GGUCCGUUGGCGUAAUGGUAACGCGUUUCCCUCCUAAGGAGAAGAUUGCGGGUUCGAGUCCCGUAAGGGGUG is -0.184; for AGUCCUUUGGCGUAAUGGUAACGCGUCUCCCUCCUAAGGAGACGAUUGCGGGUUCGAGUCCCGUACGGGUCG it is -0.354.

In the case of AGUCCGUUGGCGUAAUGGUAACGCGUCUCCCUCCUAAGGAGAAGACUGCGGGUUCGAGUCCCGUAAGGAGCG, the “yeast fitness (ln)” value was -0.114. The figure for GGUCCAUUGGCGUAAUGGUAACGCGUCUCCCUCCUAAGGAGAAGACUGCGGGUUCGAGUCCCGUAAGGGGUG is -0.213.

In the case of GGUCCAUUGGCGUAAUGGUAACGCGUCUCCCUCCUAAGGAGAAGAUUGCGGGUUCGAGUCCCGUAAGGAAUG, the “yeast fitness (ln)” value is -0.134. Under AUUCCGUUGGCGUAAUGGUAACGCGUCUCCCUCCUAAGGAGAAGACUGCGGGUUCGAGUCCCGUAAGGAGCG stands -0.0993. The figure for GUUCCAUUGGCGUAAUGGUAACGCGUUUCCCUCCUAAGGAGAAGAUUGCGGGUUCGAGUCCCGUACGGGAUG is -0.252. As to GCUCCAUUGGCGUAAUGGUAACGCGUCUCCCUCCUAAGGAGAAGAUUGCGGGUUCGAGUCCCGUACGGAUUG, the “yeast fitness (ln)” value was -0.0461. Under GUUCCAUUGGCGUAAUGGUAACGCGUCUCCCUCCUAAGGAGACGACUGCGGGUUCGAGUCCCGUAAGGAUUG stands -0.395; under GCUCCUUUGGCGUAAUGGUAACGCGUCUCCCUCCUAAGGAGAAGAUUGCGGGUUCGAGUCCCGUACGGGGUG, -0.236.

GUUCCGUUGGCGUAAUGGUAACGCGUCUCCCUCCUAAGGAGACGAUUGCGGGUUCGAGUCCCGUAAGGAAUG: the “yeast fitness (ln)” value was -0.0684. Under AGUCCAUUGGCGUAAUGGUAACGCGUCUCCCUCCUAAGGAGACGACUGCGGGUUCGAGUCCCGUACGGAUCG stands -0.216; under GCUCCUUUGGCGUAAUGGUAACGCGUUUCCCUCCUAAGGAGACGAUUGCGGGUUCGAGUCCCGUACGGAAUG, -0.17. With GCUCCUUUGGCGUAAUGGUAACGCGUUUCCCUCCUAAGGAGACGAUUGCGGGUUCGAGUCCCGUAUGGAAUG, the “yeast fitness (ln)” value is -0.299. As to GGUCCUUUGGCGUAAUGGUAACGCGUCUCCCUCCUAAGGAGAAGACUGCGGGUUCGAGUCCCGUAAGGGUCG, the “yeast fitness (ln)” value was -0.000141. The figure for AUUCCGUUGGCGUAAUGGUAACGCGUCUCCCUCCUAAGGAGACGACUGCGGGUUCGAGUCCCGUAAGGAGCG is -0.19; for AUUCCUUUGGCGUAAUGGUAACGCGUUUCCCUCCUAAGGAGACGACUGCGGGUUCGAGUCCCGUAUGGAUCG it is -0.381. The figure for AUUCCAUUGGCGUAAUGGUAACGCGUUUCCCUCCUAAGGAGAAGACUGCGGGUUCGAGUCCCGUACGGAAUG is -0.238. The figure for GUUCCGUUGGCGUAAUGGUAACGCGUUUCCCUCCUAAGGAGACGACUGCGGGUUCGAGUCCCGUAUGGAGUG is -0.211. GGUCCUUUGGCGUAAUGGUAACGCGUUUCCCUCCUAAGGAGAAGAUUGCGGGUUCGAGUCCCGUAAGGGGUG: the “yeast fitness (ln)” value is -0.25. The figure for AUUCCGUUGGCGUAAUGGUAACGCGUUUCCCUCCUAAGGAGAAGACUGCGGGUUCGAGUCCCGUACGGAACG is -0.105; for ACUCCGUUGGCGUAAUGGUAACGCGUUUCCCUCCUAAGGAGAAGAUUGCGGGUUCGAGUCCCGUAAGGAGUG it is -0.262. The figure for AUUCCGUUGGCGUAAUGGUAACGCGUCUCCCUCCUAAGGAGACGAUUGCGGGUUCGAGUCCCGUAAGGAGUG is -0.191; for GUUCCGUUGGCGUAAUGGUAACGCGUCUCCCUCCUAAGGAGACGACUGCGGGUUCGAGUCCCGUAUGGGAUG it is -0.436; for GCUCCGUUGGCGUAAUGGUAACGCGUCUCCCUCCUAAGGAGAAGACUGCGGGUUCGAGUCCCGUAUGGAGCG it is -0.00448. Under GUUCCUUUGGCGUAAUGGUAACGCGUCUCCCUCCUAAGGAGACGACUGCGGGUUCGAGUCCCGUAUGGAAUG stands -0.422; under GCUCCUUUGGCGUAAUGGUAACGCGUCUCCCUCCUAAGGAGAAGAUUGCGGGUUCGAGUCCCGUACGGAACG, -0.0289. In the case of GUUCCUUUGGCGUAAUGGUAACGCGUCUCCCUCCUAAGGAGACGAUUGCGGGUUCGAGUCCCGUAAGGAUCG, the “yeast fitness (ln)” value is -0.113.

On to AUUCCUUUGGCGUAAUGGUAACGCGUCUCCCUCCUAAGGAGAAGAUUGCGGGUUCGAGUCCCGUAAGGAUUG, for which the “yeast fitness (ln)” value is -0.084. Under AGUCCGUUGGCGUAAUGGUAACGCGUCUCCCUCCUAAGGAGAAGAUUGCGGGUUCGAGUCCCGUAAGGAUCG stands -0.109. For the variant AUUCCGUUGGCGUAAUGGUAACGCGUUUCCCUCCUAAGGAGAAGACUGCGGGUUCGAGUCCCGUAUGGAACG, the “yeast fitness (ln)” value is -0.206. Under GUUCCUUUGGCGUAAUGGUAACGCGUUUCCCUCCUAAGGAGAAGACUGCGGGUUCGAGUCCCGUAUGGAACG stands -0.321; under ACUCCUUUGGCGUAAUGGUAACGCGUCUCCCUCCUAAGGAGAAGACUGCGGGUUCGAGUCCCGUACGGAGCG, -0.113.

As for AGUCCUUUGGCGUAAUGGUAACGCGUUUCCCUCCUAAGGAGAAGACUGCGGGUUCGAGUCCCGUAAGGAUUG, the “yeast fitness (ln)” value is -0.168. Turning to AGUCCGUUGGCGUAAUGGUAACGCGUCUCCCUCCUAAGGAGACGAUUGCGGGUUCGAGUCCCGUAUGGGUUG, the “yeast fitness (ln)” value was -0.341. The figure for GUUCCUUUGGCGUAAUGGUAACGCGUCUCCCUCCUAAGGAGACGACUGCGGGUUCGAGUCCCGUACGGGACG is -0.328.
